What was measured:
Human alphaherpesvirus 1 [1] = test: In vitro ability to inhibit synthesis of herpes simplex virus (HSV) DNA in isolated nuclei at dose 50 ug/mL
Human alphaherpesvirus 1 [2] = test: In vitro ability to inhibit synthesis of herpes simplex virus (HSV) DNA in isolated nuclei at dose 400 ug/mL
Nucleic Acid [3] = test: In vitro ability to inhibit HSV DNA polymerase activity in vitro using activated calf thymus DNA as atemplate at dose 50 ug/mL; type: nucleic-acid assay; details: herpes simplex virus
Human alphaherpesvirus 1 [4] = test: Compound were tested for their ability to inhibit HSV replication at their maximal nontoxic concentration; details: herpes simplex virus
Nucleic Acid [5] = test: In vitro ability to inhibit HSV DNA polymerase activity in vitro using activated calf thymus DNA as atemplate at dose 100 ug/mL; type: nucleic-acid assay; details: herpes simplex virus
Human alphaherpesvirus 1 [6] = test: In vitro ability to inhibit synthesis of herpes simplex virus (HSV) DNA in isolated nuclei at dose 25 ug/mL
Nucleic Acid [7] = test: In vitro ability to inhibit HSV DNA polymerase activity in vitro using activated calf thymus DNA as atemplate at dose 25 ug/mL; type: nucleic-acid assay; details: herpes simplex virus
Nucleic Acid [8] = test: In vitro ability to inhibit HSV DNA polymerase activity in vitro using activated calf thymus DNA as atemplate at dose 200 ug/mL; type: nucleic-acid assay; details: herpes simplex virus
Human alphaherpesvirus 1 [9] = test: In vitro ability to inhibit synthesis of herpes simplex virus (HSV) DNA in isolated nuclei at dose 200 ug/mL
Human alphaherpesvirus 1 [10] = test: In vitro ability to inhibit synthesis of herpes simplex virus (HSV) DNA in isolated nuclei at dose 100 ug/mL
BSC-1 = test: Evaluation of titer of virus progeny produced in untreated infected cells and in cells treated with the compound by plaque assay on BSC-1 cells.; type: functional, Cercopithecidae; set-up: concentration or dose not given beside the values
Method in brief: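 HSV type 1-infected cell cultures were exposed to drug at the maximal nontoxic concentration. Toxicity means cell death within 2 days of drug incubation at 37 °C; the maximal nontoxic level is the concentration whose twofold increase causes toxicity. Progeny virus titer was determined by plaque assay on BSC-1 cells. Yield is expressed as a percentage of the untreated infected-cell yield (taken as 100%).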

Nucleic Acid [11] = test: In vitro ability to inhibit HSV DNA polymerase activity in vitro using activated calf thymus DNA as atemplate at dose 400 ug/mL; type: nucleic-acid assay; details: herpes simplex virus
Human alphaherpesvirus 2 = test: Compound were tested for their ability to inhibit HSV replication at their maximal nontoxic concentration; 400 ug/mL of the drug was not toxic; type: functional, organism-based; details: herpes simplex virus

`CC(CC(=N)N)NC(=O)c1cc(NC(=O)c2cc(NC(=O)c3cc(NC(=O)CN=C(N)N)cn3C)cn2C)cn1C.Cl.Cl` (stereo not drawn) was tested, and the inhibition at 50 µg/mL (Human alphaherpesvirus 1 [1]) was 73%, the inhibition at 400 µg/mL (Human alphaherpesvirus 1 [2]) was 97% and the inhibition (Nucleic Acid [3]) was 59%. For the same compound, the Concentration (Human alphaherpesvirus 1 [4]) was 10 µg/mL, the inhibition (Nucleic Acid [5]) was 83% and the inhibition at 25 µg/mL (Human alphaherpesvirus 1 [6]) was 56%. It also gave an inhibition (Nucleic Acid [7]) of 26%, an inhibition (Nucleic Acid [8]) of 96% and an inhibition at 200 µg/mL (Human alphaherpesvirus 1 [9]) of 91%. It also gave an inhibition at 100 µg/mL (Human alphaherpesvirus 1 [10]) of 83%, an Inhibition (BSC-1) of 99.3% and an inhibition (Nucleic Acid [11]) of 97%.
`CC(CC#N)NC(=O)c1cc(NC(=O)c2cc(NC(=O)c3cc(NC(=O)CN=C(N)N)cn3C)cn2C)cn1C.Cl` (stereo not drawn) showed a Concentration (Human alphaherpesvirus 2) greater than 400 µg/mL and an Inhibition (BSC-1) of 90.9%.
Work on `Cl.Cl.Cn1cc(NC(=O)c2cc(NC(=O)c3cc(NC(=O)CN=C(N)N)cn3C)cn2C)cc1C(=O)NCC(=N)N` yielded an inhibition (Nucleic Acid [3]) of 83%, a Concentration (Human alphaherpesvirus 1 [4]) of 100 µg/mL and an inhibition (Nucleic Acid [5]) of 89%. For the same compound, the inhibition (Nucleic Acid [7]) was 39%, the inhibition (Nucleic Acid [8]) was 99% and the Inhibition (BSC-1) was 99.7%. For the same compound, the inhibition (Nucleic Acid [11]) was 99%.
Work on `Cl.Cl.Cn1cc(NC(=O)c2cc(NC(=O)c3cc(NC=O)cn3C)cn2C)cc1C(=O)NCCC(=N)N` yielded an inhibition at 50 µg/mL (Human alphaherpesvirus 1 [1]) of 85%, an inhibition at 400 µg/mL (Human alphaherpesvirus 1 [2]) of 98% and an inhibition (Nucleic Acid [3]) of 62%. For the same compound, the Concentration (Human alphaherpesvirus 1 [4]) was 25 µg/mL, the inhibition (Nucleic Acid [5]) was 85% and the inhibition at 25 µg/mL (Human alphaherpesvirus 1 [6]) was 79%. For the same compound, the inhibition (Nucleic Acid [7]) was 20%, the inhibition (Nucleic Acid [8]) was 98% and the inhibition at 200 µg/mL (Human alphaherpesvirus 1 [9]) was 95%. It also gave an inhibition at 100 µg/mL (Human alphaherpesvirus 1 [10]) of 89%, an Inhibition (BSC-1) of 99.7% and an inhibition (Nucleic Acid [11]) of 99%.
In the case of `Cl.Cn1cc(NC(=O)c2cc(NC(=O)c3cc(NC(=O)CN=C(N)N)cn3C)cn2C)cc1C(=O)NCCC#N`, the inhibition at 50 µg/mL (Human alphaherpesvirus 1 [1]) is reported as 68%, the inhibition at 400 µg/mL (Human alphaherpesvirus 1 [2]) is reported as 89% and the inhibition (Nucleic Acid [3]) is reported as 35%. For the same compound, the Concentration (Human alphaherpesvirus 1 [4]) was 50 µg/mL, the inhibition (Nucleic Acid [5]) was 68% and the inhibition at 25 µg/mL (Human alphaherpesvirus 1 [6]) was 56%. For the same compound, the inhibition (Nucleic Acid [7]) was 12%, the inhibition (Nucleic Acid [8]) was 79% and the inhibition at 200 µg/mL (Human alphaherpesvirus 1 [9]) was 87%. It also gave an Inhibition (BSC-1) of 93.14% and an inhibition (Nucleic Acid [11]) of 91%.
For `Cl.Cl.Cn1cc(NC(=O)c2cc(NC(=O)CNC(=N)N)cn2C)cc1C(=O)NCCC(=N)N` [CONGOCIDINE], the inhibition at 50 µg/mL (Human alphaherpesvirus 1 [1]) was 67%, the inhibition at 400 µg/mL (Human alphaherpesvirus 1 [2]) was 88% and the inhibition (Nucleic Acid [3]) was 61%. For the same compound, the Concentration (Human alphaherpesvirus 1 [4]) was 5 µg/mL, the inhibition (Nucleic Acid [5]) was 78% and the inhibition at 25 µg/mL (Human alphaherpesvirus 1 [6]) was 64%. The inhibition (Nucleic Acid [7]) was 30%, the inhibition (Nucleic Acid [8]) was 90% and the inhibition at 200 µg/mL (Human alphaherpesvirus 1 [9]) was 71%. For the same compound, the inhibition at 100 µg/mL (Human alphaherpesvirus 1 [10]) was 61%, the Inhibition (BSC-1) was 98.1% and the inhibition (Nucleic Acid [11]) was 93%.
Work on `Cl.Cl.Cn1cc(NC(=O)c2cc(NC(=O)c3cc(NC(=O)CN=C(N)N)cn3C)cn2C)cc1C(=O)NCCC(=N)N` yielded an inhibition at 50 µg/mL (Human alphaherpesvirus 1 [1]) of 84%, an inhibition at 400 µg/mL (Human alphaherpesvirus 1 [2]) of 97% and an inhibition (Nucleic Acid [3]) of 64%. For the same compound, the Concentration (Human alphaherpesvirus 1 [4]) was 25 µg/mL, the inhibition (Nucleic Acid [5]) was 93% and the inhibition at 25 µg/mL (Human alphaherpesvirus 1 [6]) was 78%. The inhibition (Nucleic Acid [7]) was 25%, the inhibition (Nucleic Acid [8]) was 94% and the inhibition at 200 µg/mL (Human alphaherpesvirus 1 [9]) was 97%. For the same compound, the inhibition at 100 µg/mL (Human alphaherpesvirus 1 [10]) was 92%, the Inhibition (BSC-1) was 99.7% and the inhibition (Nucleic Acid [11]) was 99%.

From ChEMBL document CHEMBL1121548, “Structure-activity relationships of pyrrole amidine antiviral antibiotics. 2. Preparation of mono- and tripyrrole derivatives of congocidine” (1980)
